Consider 16 compounds from PMC11843339 (ACS Bio & Med Chem Au, 2024).

For series [1], the system named is 143B. Briefly: MTT cytotoxicity assay, 143B cells. It is filed as cell-based, human. The note with it: 72 h, read-out: cytotoxic activity IC50. The method in brief:
(§1)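 Human osteosarcoma cells (from ATCC) were seeded at 5 × 10^3 per well and left to attach overnight at 37 °C, 5% CO2. They were then exposed to test compound for 72 h. Medium was replaced with 0.5 mg/mL MTT in culture medium for 2 h at 37 °C, and formazan was dissolved in DMSO. OD was read at 570 nm, survival was calculated as % of untreated control OD, and runs were done in triplicate.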
(Tetrazolium assays rely on reduction of a dye to a coloured formazan, in cell work by metabolically active cells.)

The test system of series [2] is MNNG/HOS. Nature of the series: MTT cytotoxicity assay, MNNG/HOS cells. It is filed as cell-based, human. The note with it: 72 h, read-out: cytotoxic activity IC50. In short, it runs like this: as §1
Series [3] concerns U2OS. Nature of the series: MTT cytotoxicity assay, U2OS cells. Conditions: 72 h, read-out: cytotoxic activity IC50. The class given is cell-based, human. The method in brief: as §1
Series [4] deals with SaOS-2. Nature of the series: MTT cytotoxicity assay, SaOS-2 cells. It is filed as cell-based, human. Conditions: read-out: cytotoxic activity IC50. In short, it runs like this: as §1
For series [5], the system named is osteosarcoma cancer cell lines (MNNG/HOS, U2OS, 143B, SaOS-2). Nature of the series: MTT cytotoxicity, summary over osteosarcoma cell lines. The class given is cell-based, human. The note with it: for IC50: Homo sapiens, 72 h, read-out: IC50 range against all OS cell lines. The method in brief: as §1
Series [6] can be described thus: MTT cell viability, normal osteoblast cells hFOB 1.19. It is filed as cell-based, human. The note with it: human, hFOB 1.19 normal osteoblast cells. In short, it runs like this: (§2)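 Normal human osteoblasts (hFOB 1.19, from ATCC) were exposed to test compound at 0.1, 1.0, 10.0 and 100.0 μM for 72 h. Viability was read by MTT: 0.5 mg/mL for 2 h at 37 °C, DMSO solubilisation, OD at 570 nm. Values are expressed relative to untreated control set at 100%, as mean ± SD (n = 3).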

Series [7] concerns the target human IMPDH1 (Homo sapiens, UniProt P20839). Nature of the series: IMPDH1 inhibitory assay. The class given is biochemical.
For series [8], the system named is hFOB 1.19. Nature of the series: MTT cell viability, normal osteoblast cells hFOB 1.19. It is filed as cell-based, human. The note with it: at the tested concentrations (0.1-100 μM), in words. In short, it runs like this: as §2
In series [9] the target is human IMPDH2 (Homo sapiens, UniProt P12268). Briefly: IMPDH2 inhibitory assay. The class given is biochemical.

Like-named read-outs stand apart in the source and are kept apart here. Where only a bound is given, the exact number is not on record here.

human IMPDH1, sequence (P20839 whole entry): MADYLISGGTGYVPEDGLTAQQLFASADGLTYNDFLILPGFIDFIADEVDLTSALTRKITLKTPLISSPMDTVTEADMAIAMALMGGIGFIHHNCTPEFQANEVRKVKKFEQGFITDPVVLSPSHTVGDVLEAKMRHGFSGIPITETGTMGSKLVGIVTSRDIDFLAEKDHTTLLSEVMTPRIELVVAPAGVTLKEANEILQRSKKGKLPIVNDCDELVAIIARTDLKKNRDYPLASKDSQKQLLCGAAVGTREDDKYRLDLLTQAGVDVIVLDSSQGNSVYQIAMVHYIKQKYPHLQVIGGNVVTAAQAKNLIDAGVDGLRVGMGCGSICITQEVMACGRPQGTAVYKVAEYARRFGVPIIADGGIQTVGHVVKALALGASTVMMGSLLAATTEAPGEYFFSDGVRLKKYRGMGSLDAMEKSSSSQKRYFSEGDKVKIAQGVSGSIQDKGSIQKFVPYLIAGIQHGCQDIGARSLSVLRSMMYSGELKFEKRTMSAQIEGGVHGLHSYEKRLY

As a reminder, the IC50 is the point on the concentration scale where inhibition reaches its midpoint. Take `COc1c(C)c2c(c(O[Si](C)(C)C(C)(C)C)c1C/C=C(\C)CCC(=O)O[Si](C)(C)C(C)(C)C)C(=O)OC2` [Compound 2a, tert-Butyldimethylsilyl (E)-6-(4-((tert-Butyldimethylsilyl)oxy)-6-methoxy-7-methyl-3-oxo-1,3-dihydroisobenzofuran-5-yl)-4-methylhex-4-enoate]: the IC50 in [1] (Homo sapiens, 143B) is 4.12 ± 0.28 µM; in series [2] (Homo sapiens, HOS), 1.36 ± 0.76 µM; in series [3] (Homo sapiens, U2OS), 3.8 ± 0.88 µM; in [4] (Homo sapiens, SAOS-2, 72 h) it was 5.43 ± 2.87 µM; in series [5], 1.36 to 5.43 µM.
`COc1c(C)c2c(c(O)c1C/C=C(\C)CCC(=O)O[Si](C(C)C)(C(C)C)C(C)C)C(=O)OC2` [Compound 4c, Triisopropylsilyl (E)-6-(4-Hydroxy-6-methoxy-7-methyl-3-oxo-1,3-dihydroisobenzofuran-5-yl)-4-methylhex-4-enoate]: the IC50 in series [1] (Homo sapiens, 143B) stood at 35 ± 9.9 µM; in [2] (Homo sapiens, HOS), 5.7 ± 0.71 µM; in series [3] (Homo sapiens, U2OS), 0.92 µM; in series [4] (Homo sapiens, SAOS-2, 72 h), 5.5 ± 1.51 µM.
In the case of `COc1c(C)c2c(c(O[Si](C)(C)C(C)(C)C)c1C/C=C(\C)CCC(=O)O)C(=O)OC2` [Compound 3a, (E)-6-(4-((tert-Butyldimethylsilyl)oxy)-6-methoxy-7-methyl-3-oxo-1,3-dihydroisobenzofuran-5-yl)-4-methylhex-4-enoic acid], the IC50 in [1] (Homo sapiens, 143B) is 3.9 ± 0.76 µM; in series [2] (Homo sapiens, HOS), 0.86 ± 0.2 µM; in series [3] (Homo sapiens, U2OS), 2.31 ± 1.26 µM; in series [4] (Homo sapiens, SAOS-2, 72 h), 4.55 ± 2.6 µM.
On to `COc1c(C)c2c(c(O)c1C/C=C(\C)CCC(=O)OCCc1ccc(F)cc1)C(=O)OC2` [Compound 6b, 4-Fluorophenethyl (E)-6-(4-Hydroxy-6-methoxy-7-methyl-3-oxo-1,3-dihydroisobenzofuran-5-yl)-4-methylhex-4-enoate], for which the half-maximal inhibitory concentration (IC50) in series [1] (Homo sapiens, 143B) was determined as 2 ± 0.14 µM; in series [3] (Homo sapiens, U2OS), 7 ± 2.12 µM; in series [4] (Homo sapiens, SAOS-2, 72 h), 5.75 ± 1.06 µM.
`COc1ccc(CCOC(=O)CC/C(C)=C/Cc2c(OC)c(C)c3c(c2O[Si](c2ccccc2)(c2ccccc2)C(C)(C)C)C(=O)OC3)cc1` [Compound 5c, 4-Methoxyphenethyl (E)-6-(4-((tert-Butyldiphenylsilyl)oxy)-6-methoxy-7-methyl-3-oxo-1,3-dihydroisobenzofuran-5-yl)-4-methylhex-4-enoate]: the IC50 in [1] (Homo sapiens, 143B) was determined as 14.5 ± 4.95 µM; in series [2] (Homo sapiens, HOS), 43.5 ± 2.12 µM; in series [3] (Homo sapiens, U2OS) it was 10.2 ± 1.06 µM; in [4] (Homo sapiens, SAOS-2, 72 h), 39.5 ± 0.71 µM.
As to `COc1c(C)c2c(c(O)c1C/C=C(\C)CCC(=O)OC(c1ccccc1)(c1ccccc1)c1ccccc1)C(=O)OC2` [Compound 2e, Trityl (E)-6-(4-Hydroxy-6-methoxy-7-methyl-3-oxo-1,3-dihydroisobenzofuran-5-yl)-4-methylhex-4-enoate], the IC50 was 5.13 ± 1.1 µM in series [1] (Homo sapiens, 143B); 0.68 ± 0.11 µM in [2] (Homo sapiens, HOS); 0.98 ± 0.035 µM in [3] (Homo sapiens, U2OS); 4.83 ± 0.5 µM in series [4] (Homo sapiens, SAOS-2, 72 h); 0.68 to 5.13 µM in series [5].
`COc1c(C)c2c(c(O)c1C/C=C(\C)CCC(=O)O[Si](c1ccccc1)(c1ccccc1)C(C)(C)C)C(=O)OC2` [Compound 4b, tert-Butyldiphenylsilyl (E)-6-(4-Hydroxy-6-methoxy-7-methyl-3-oxo-1,3-dihydroisobenzofuran-5-yl)-4-methylhex-4-enoate]: the IC50 was 6.8 ± 1.41 µM in series [1] (Homo sapiens, 143B); 13 ± 4.24 µM in [2] (Homo sapiens, HOS); 1.85 ± 0.07 µM in [3] (Homo sapiens, U2OS); 1.85 ± 0.35 µM in [4] (Homo sapiens, SAOS-2, 72 h).
The like results for `COc1c(C)c2c(c(O[Si](C(C)C)(C(C)C)C(C)C)c1C/C=C(\C)CCC(=O)O)C(=O)OC2` [Compound 3c, (E)-6-(6-Methoxy-7-methyl-3-oxo-4-((triisopropylsilyl)oxy)-1,3-dihydroisobenzofuran-5-yl)-4-methylhex-4-enoic acid] were, in that order, 6.31 ± 0.4 µM, 2.68 ± 1.02 µM, 3.75 ± 1.06 µM and 5.44 ± 0.82 µM.
As to “(E)-6-(4-((tert-Butyldimethylsilyl)oxy)-6-methoxy-7-methyl-3-oxo-1,3-dihydroisobenzofuran-5-yl)-4-methylhex-4-enoic acid [Compound 3b]”, the IC50 came to 4.74 ± 0.76 µM in series [1] (143B cells, MTT); 1.15 ± 0.35 µM in series [2] (MNNG cells, MTT); 2.96 ± 2.32 µM in series [3] (U2OS cells, MTT); 4.58 ± 1.05 µM in series [4] (SaOS cells, MTT, 72 h).
Usually viability stands for the share of living cells, or the viability signal relative to a control. As for `COc1c(C)c2c(c(O)c1C/C=C(\C)CCC(=O)O)C(=O)OC2` [MPA 1, Mycophenolic acid, reference compound], the 50% inhibitory concentration (IC50) in [1] (Homo sapiens, 143B) was 1.55 ± 0.49 µM; in [2] (Homo sapiens, HOS), 0.64 ± 0.08 µM; in series [3] (Homo sapiens, U2OS), 0.68 ± 0.04 µM; in [4] (Homo sapiens, SAOS-2, 72 h), 4 ± 0.28 µM; in series [5] it was 0.64 to 4 µM. In addition, the viability at 72 h, 0.1 µM in series [6] was 74.3 ± 4.24%. The compound further gave a viability at 72 h, 1 µM in [6] of 20.1 ± 1.41%. This compound registered a viability at 72 h, 10 µM in series [6] of 7.13 ± 0.67%. Further, the viability at 72 h, 100 µM in [6] turned out to be 3.38 ± 3.4%. In addition, the Ki in series [7] is 0.136 µM.
With `COc1c(C)c2c(c(O)c1C/C=C(\C)CCC(=O)ON1C(=O)c3ccccc3C1=O)C(=O)OC2` [Compound 6a, 1,3-Dioxoisoindolin-2-yl (E)-6-(4-Hydroxy-6-methoxy-7-methyl-3-oxo-1,3-dihydroisobenzofuran-5-yl)-4-methylhex-4-enoate], the IC50 in series [1] (Homo sapiens, 143B) came to 4.85 ± 1.48 µM; in series [3] (Homo sapiens, U2OS) it was 1.38 ± 0.6 µM; in [4] (Homo sapiens, SAOS-2, 72 h) it was 6.9 µM.
On to `COc1ccc(CCOC(=O)CC/C(C)=C/Cc2c(O)c3c(c(C)c2OC)COC3=O)cc1` [Compound 6c, 4-Methoxyphenethyl (E)-6-(4-Hydroxy-6-methoxy-7-methyl-3-oxo-1,3-dihydroisobenzofuran-5-yl)-4-methylhex-4-enoate], for which the IC50 came out at 2.6 ± 0.28 µM in series [1] (Homo sapiens, 143B); 38 ± 11.3 µM in series [2] (Homo sapiens, HOS); 7.35 ± 1.63 µM in series [3] (Homo sapiens, U2OS); 9 ± 1.41 µM in series [4] (Homo sapiens, SAOS-2, 72 h).
On to `COc1c(C)c2c(c(O[Si](c3ccccc3)(c3ccccc3)C(C)(C)C)c1C/C=C(\C)CCC(=O)O[Si](c1ccccc1)(c1ccccc1)C(C)(C)C)C(=O)OC2` [Compound 2b, tert-Butyldiphenylsilyl (E)-6-(4-((tert-Butyldiphenylsilyl)oxy)-6-methoxy-7-methyl-3-oxo-1,3-dihydroisobenzofuran-5-yl)-4-methylhex-4-enoate], for which the IC50 in series [1] (Homo sapiens, 143B) is 5.85 ± 0.54 µM; in [2] (Homo sapiens, HOS) it was 1.18 ± 0.74 µM; in series [3] (Homo sapiens, U2OS), 2.52 ± 0.96 µM; in [4] (Homo sapiens, SAOS-2, 72 h), 5.8 ± 1.15 µM; in series [5], 1.18 to 5.85 µM.
The like results for `COc1c(C)c2c(c(O[Si](C(C)C)(C(C)C)C(C)C)c1C/C=C(\C)CCC(=O)O[Si](C(C)C)(C(C)C)C(C)C)C(=O)OC2` [Compound 2c, Triisopropylsilyl (E)-6-(6-Methoxy-7-methyl-3-oxo-4-((triisopropylsilyl)oxy)-1,3-dihydroisobenzofuran-5-yl)-4-methylhex-4-enoate] were, in that order, 63.1 ± 3.2 µM, 6.82 ± 3.51 µM, 24.43 ± 0.04 µM, 17.4 ± 9.03 µM and 6.82 to 63.9 µM.
Regarding `COc1c(C)c2c(c(O)c1C/C=C(\C)CCC(=O)O[Si](c1ccccc1)(c1ccccc1)c1ccccc1)C(=O)OC2` [Compound 2d, Triphenylsilyl (E)-6-(4-Hydroxy-6-methoxy-7-methyl-3-oxo-1,3-dihydroisobenzofuran-5-yl)-4-methylhex-4-enoate], the IC50 in series [1] (Homo sapiens, 143B) is 1.65 ± 0.26 µM; in [2] (Homo sapiens, HOS), 0.64 ± 0.15 µM; in [3] (Homo sapiens, U2OS), 1.01 ± 0.4 µM; in [4] (Homo sapiens, SAOS-2, 72 h) it was 2.27 ± 0.68 µM; in [5], 0.64 to 2.27 µM. In series [6], this compound gave a viability at 72 h, 0.1 µM of 93.9 ± 1.01%. For the same compound, the viability at 72 h, 1 µM in series [6] stood at 92 ± 1.78%. Further, in [6], the viability at 72 h, 10 µM worked out at 84.5 ± 2.95%. For the same compound, the viability at 72 h, 100 µM in series [6] is 73.3 ± 1.39%. The “cytotoxicity to human normal osteoblast cells (hFOB 1.19)” value in [8] was “low cytotoxicity”. In addition, the Ki in series [7] (read-out: Ki,app (apparent tight-binding inhibition constant), IMPDH1, IMP 100 μM, NAD+ 200 μM, NO = No inhibition observed) is > 100 µM; in series [9], 1.8 µM. In series [5] (143B and SaOS cell lines, versus 2e), the “fold more potent than carbon compound 2e” value was in the range of 2 to 3 fold.
`COc1c(C)c2c(c(O[Si](c3ccccc3)(c3ccccc3)C(C)(C)C)c1C/C=C(\C)CCC(=O)ON1C(=O)c3ccccc3C1=O)C(=O)OC2` [Compound 5a, 1,3-Dioxoisoindolin-2-yl (E)-6-(4-((tert-Butyldiphenylsilyl)oxy)-6-methoxy-7-methyl-3-oxo-1,3-dihydroisobenzofuran-5-yl)-4-methylhex-4-enoate]: the IC50 in series [1] (Homo sapiens, 143B) turned out to be 31 ± 1.41 µM; in series [2] (Homo sapiens, HOS) it was 19.5 ± 3.54 µM; in series [3] (Homo sapiens, U2OS), 10.2 ± 3.89 µM; in [4] (Homo sapiens, SAOS-2, 72 h) it was 12 µM.
